Experimental data taken from ChEMBL document CHEMBL1142896, “The synthesis of amphipathic prodrugs of 1,2-diol drugs with saccharide conjugates by high regioselective enzymatic protocol” (Bioorg Med Chem, 2007).

Key:
[1] = Partition coefficient, log P of the compound; format: physicochemical; conditions: octanol/water
Procedure, shortened: (§1)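 Shake-flask partitioning between n-octanol and phosphate buffer pH 7.4; phases mixed 15 min, centrifuged at 1 · 10⁴ rpm for 5 min, separated. Each layer diluted tenfold and analysed by HPLC (UV detection 228–232 nm, methanol/water 80:20 eluent). D7.4 calculated from the layer concentrations; triplicate, mean reported.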

[2] = Distribution coefficient, log D at pH 7.4; format: physicochemical; conditions: octanol/water; procedure, shortened: as §1
[3] = Half life of hydrolysis in hydrochloric acid buffer at pH 1.2; format: ADME
Procedure, shortened: (§2)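 Non-enzymatic chemical hydrolysis at 37 °C in 0.2 M hydrochloric acid buffer pH 1.2 (simulated gastric fluid) or 0.2 M phosphate buffer pH 7.4. 25 mM dioxane stock diluted 1:10 into thermostated buffer. Remaining ester followed by HPLC. Pseudo-first-order k_obsd fitted, and t1/2 derived from it.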

[4] = Half life of hydrolysis in phosphate buffer at pH 7.4; format: ADME; procedure, shortened: as §2

Row | LogP [1] | Log D [2] | half-life [3] [h] | half-life [4] [h] | SMILES
1 | 1.09 | 1.09 | 8.75 | 19.9 | Cc1ccccc1OCC(O)CO (stereo unspecified) [MEPHENESIN]
2 | 1.44 | 1.44 | – | – | NC(=O)OCC(O)COc1ccc(Cl)cc1 (stereo unspecified) [CHLORPHENESIN CARBAMATE]
